ChEMBL document CHEMBL1177650, “Synthesis, structural elucidation and in vitro antiparasitic activity against Trypanosoma cruzi and Leishmania chagasi parasites of novel tetrahydro-1-benzazepine derivatives” (Bioorg Med Chem, 2010)

Experiments:
Leishmania chagasi [1] = experiment: Antileishmanial activity against Leishmania chagasi MHOM/BR/74/PP75 promastigotes after 72 hrs by haemocytometry; type: functional, organism-based; details: MHOM/BR/74/PP75, 72 h
Method in brief: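 Late-phase L. chagasi promastigotes, grown at 28 °C in RPMI 1640 with hemin, HEPES and 10% hiSBF, exposed to threefold serial dilutions (0.3–100 μM) for 72 h at 28 °C; untreated controls. Growth inhibition from haemocytometer counts; IC50/IC90 by sigmoidal regression; triplicates, repeated twice.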

[2] = Selectivity index, CC50 for african green monkey Vero cells to IC50 for Trypanosoma cruzi 320I01 epimastigote; type: functional
Method in brief: (§1)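 Selectivity index computed as CC50 in Vero cells divided by IC50 against the T. cruzi stage named in the line.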

Trypanosoma cruzi [3] = experiment: Antitrypanosomal activity against Trypanosoma cruzi 320I01 epimastigotes after 72 hrs by haemocytometry; type: functional, organism-based; details: 320I01, 72 h
Method in brief: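 Late-phase T. cruzi epimastigotes cultured in LIT medium with hiFCS at 28 °C; threefold serial dilutions (0.3–100 μM) for 72 h at 28 °C, untreated controls. Parasites counted in a haemocytometer; IC50/IC90 by sigmoidal regression; each concentration in triplicate, two experiments.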

[4] = Cytotoxicity against human THP1 cells after 72 hrs by MTT assay; type: cell-based; details: THP-1 cells
Method in brief: (§2)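 Vero or transformed THP-1 cells incubated with compound (0.3–300 μM) 72 h at 37 °C, 5% CO2; untreated controls. MTT read-out, formazan OD at 580 nm; % cytotoxicity = 100 × (OD control − OD treated)/OD control. CC50/CC90 by sigmoidal regression; triplicates, repeated twice. DMSO stocks 100× concentrated, diluted in medium.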

[5] = Selectivity index, CC50 for human THP1 cells to IC50 for Leishmania chagasi MHOM/BR/74/PP75 promastigotes; type: functional, THP-1
Method in brief: (§3)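 Selectivity index computed as CC50 in THP-1 cells divided by IC50 against the L. chagasi stage named in the line.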

[6] = Cytotoxicity against african green monkey Vero cells after 72 hrs by MTT assay; type: cell-based; details: chlorocebus sabaeus; method in brief: as §2
[7] = Selectivity index, CC50 for human THP1 cells to IC50 for Leishmania chagasi MHOM/BR/74/PP75 amastigotes; type: functional, THP-1; method in brief: as §3
[8] = Selectivity index, CC50 for african green monkey Vero cells to IC50 for Trypanosoma cruzi 320I01 amastigotes; type: functional; method in brief: as §1
Leishmania chagasi [9] = experiment: Antileishmanial activity against Leishmania chagasi MHOM/BR/74/PP75 amastigotes infected in human THP1 cells after 5 days by Giemsa staining; type: functional, organism-based; details: MHOM/BR/74/PP75, THP-1, 120 h
Method in brief: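 THP-1 cells (RPMI, 5% hiSBF, 37 °C, 5% CO2) transformed, then infected 24 h with late-phase L. chagasi promastigotes at parasite:cell 10:1. Treated with compound dilutions (top 100 μM) 5 days at 37 °C, 5% CO2, medium changed once after 3 days. Infected cells counted per 300 cells on methanol-fixed Giemsa slides; IC50/IC90 by sigmoidal regression; triplicates, repeated twice.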

Trypanosoma cruzi [10] = experiment: Antitrypanosomal activity against Trypanosoma cruzi 320I01 amastigotes infected in african green monkey Vero cells after 5 days by Giemsa staining; type: functional, organism-based; details: 320I01, Vero, 120 h
Method in brief: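 Vero cells (RPMI, 5% hiSBF, 37 °C, 5% CO2) infected 24 h with tissue-derived T. cruzi trypomastigotes at parasite:cell 10:1. Compound dilutions (top 100 μM) applied 5 days at 37 °C, 5% CO2, medium changed once at day 3. Infected cells scored per 300 cells on methanol-fixed Giemsa preparations; IC50/IC90 by sigmoidal regression; triplicates, two experiments.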

Row | Compound | IC50 (Leishmania chagasi [1]) | IC90 (Leishmania chagasi [1]) | Selectivity Index [2] | IC50 (Trypanosoma cruzi [3]) | IC90 (Trypanosoma cruzi [3]) | CC50 at 72 h [4] | CC90 at 72 h [4] | Selectivity Index [5] | CC50 at 72 h [6] | CC90 at 72 h [6] | Selectivity Index [7] | Selectivity Index [8] | IC50 (Leishmania chagasi [9]) | IC90 (Leishmania chagasi [9]) | IC50 (Trypanosoma cruzi [10]) | IC90 (Trypanosoma cruzi [10])
1 | Clc1ccccc1[C@@H]1C[C@@H]2Cc3ccccc3N1O2 (relative stereo) | 25.1 µM | > 100 µM | 5.71 | 19.4 µM | 57.8 µM | 110 µM | 211 µM | 4.37 | 111 µM | > 300 µM | >1 | >1 | > 100 µM | > 100 µM | > 100 µM | > 100 µM
2 | Cc1cccc([C@@H]2C[C@@H]3Cc4ccccc4N2O3)c1 (relative stereo) | 52 µM | > 100 µM | >4 | 76.7 µM | > 100 µM | > 300 µM | > 300 µM | >5 | > 300 µM | > 300 µM | >3 | >3 | > 100 µM | > 100 µM | > 100 µM | > 100 µM
3 | Fc1ccc2c(c1)C[C@H]1C[C@@H](c3ccccc3)N2O1 (relative stereo) | 47.6 µM | > 100 µM | >39 | 7.68 µM | 54.1 µM | > 300 µM | > 300 µM | >6 | > 300 µM | > 300 µM | >3 | >3 | > 100 µM | > 100 µM | > 100 µM | > 100 µM
4 | Clc1ccc([C@@H]2C[C@@H]3Cc4ccccc4N2O3)cc1 (relative stereo) | 38.3 µM | 67.5 µM | >8 | 34.2 µM | 89.4 µM | > 300 µM | > 300 µM | >7 | > 300 µM | > 300 µM | >3 | >6 | > 100 µM | > 100 µM | 45.4 µM | 66.8 µM
5 | Clc1cccc([C@@H]2C[C@@H]3Cc4ccccc4N2O3)c1 (relative stereo) | 49.1 µM | 70.7 µM | >6 | 45.8 µM | > 100 µM | 134 µM | > 300 µM | 2.73 | > 300 µM | > 300 µM | >1 | >3 | > 100 µM | > 100 µM | > 100 µM | > 100 µM
6 | Cc1ccc2c(c1)C[C@H]1C[C@@H](c3ccccc3Cl)N2O1 (relative stereo) | 41.7 µM | 49.5 µM | 3.51 | 14.3 µM | 30.4 µM | 66.8 µM | 109 µM | 1.6 | 50.2 µM | > 300 µM | >0.66 | 0.96 | > 100 µM | > 100 µM | 51.9 µM | > 100 µM
7 | Clc1ccc2c(c1)C[C@H]1C[C@@H](c3ccccc3Cl)N2O1 (relative stereo) | 51.3 µM | > 100 µM | 6.17 | 17.6 µM | 43.9 µM | > 300 µM | > 300 µM | >5 | 109 µM | > 300 µM | >3 | >1 | > 100 µM | > 100 µM | > 100 µM | > 100 µM
